Experiments:
human neutrophils [1] = test: elastase release by human neutrophils in response to fMLP/CB; format: cell-based; settings: read-out: elastase IC50, mean ± S.E.M. (n = 3–4)
human neutrophils [2] = test: superoxide anion generation by human neutrophils in response to fMLP/CB; format: cell-based; settings: Neutrophil
α-glucosidase = α-glucosidase (Saccharomyces cerevisiae, UniProt P53341); settings: previous report; cited from earlier work
[3] = system: A549 (lung) cancer cell line; test: in vitro cytotoxicity; format: cell-based, human; settings: A549 lung cells; compared with KB and DU145
Procedure, shortened: (§1)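 Cells grown in RPMI-1640 with 25 mM HEPES, 0.25% sodium bicarbonate, 10% FBS and 100 μg/mL kanamycin. Freshly trypsinized cells were seeded at 5000 per well, and test compound was added from DMSO-diluted stock. After three days, cells were fixed with cold 10% TCA and stained with 0.4% sulforhodamine B, and the solubilized dye was read at 562 nm.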

[4] = system: HCT-8 (colon) cancer cell line; test: in vitro cytotoxicity; format: cell-based, human; settings: HCT-8 colon cells; compared with KB and DU145
Procedure, shortened: as §1

[5] = system: DU145 (prostate) cancer cell line; test: in vitro cytotoxicity; format: cell-based, human; settings: DU145 versus the other cancer cell lines
[6] = system: KB (nasopharyngeal) cancer cell line; test: in vitro cytotoxicity; format: cell-based, human; settings: KB versus the other cancer cell lines

Chain of α-glucosidase (P53341 whole entry): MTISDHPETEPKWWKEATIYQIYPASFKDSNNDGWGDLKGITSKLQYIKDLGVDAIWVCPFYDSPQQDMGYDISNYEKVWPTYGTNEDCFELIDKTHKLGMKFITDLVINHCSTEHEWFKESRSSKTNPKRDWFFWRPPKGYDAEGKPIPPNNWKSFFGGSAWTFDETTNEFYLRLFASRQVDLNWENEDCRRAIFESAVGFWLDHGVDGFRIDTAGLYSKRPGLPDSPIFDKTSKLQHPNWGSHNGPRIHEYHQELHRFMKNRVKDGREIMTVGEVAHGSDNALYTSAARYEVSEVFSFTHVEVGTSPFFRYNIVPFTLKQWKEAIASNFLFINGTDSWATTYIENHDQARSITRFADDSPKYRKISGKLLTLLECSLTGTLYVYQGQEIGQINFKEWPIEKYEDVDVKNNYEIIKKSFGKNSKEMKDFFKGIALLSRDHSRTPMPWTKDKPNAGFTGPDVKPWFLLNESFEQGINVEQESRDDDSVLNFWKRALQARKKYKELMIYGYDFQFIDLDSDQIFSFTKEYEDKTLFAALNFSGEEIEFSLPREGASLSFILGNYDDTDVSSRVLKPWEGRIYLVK

O=S(=O)(F)Cc1ccccc1 [PMSF, phenylmethylsulfonyl fluoride]
IC50 (human neutrophils [1]): 95 ± 25 µM

c1ccc2c(c1)[I+]c1ccccc1-2 [DPI, Diphenyleneiodonium, reference compound]
IC50 (human neutrophils [2]; read-out: superoxide IC50): 1020 ± 350 nM

CC1(C)CC[C@]2(C(=O)O[C@@H]3O[C@H](CO)[C@@H](O)[C@H](O)[C@H]3O)CC[C@]3(C)C(=CC[C@@H]4[C@@]5(C)CC[C@H](O[C@@H]6O[C@H](C(=O)O)[C@@H](O[C@H]7O[C@@H](CO)[C@H](O)[C@H]7O)[C@H](O[C@@H]7O[C@H](CO)[C@@H](O)[C@H](O)[C@H]7O)[C@H]6O)C(C)(C)[C@@H]5CC[C@]43C)[C@@H]2C1 [Compound 9, stipuleanoside R2]
IC50 (human neutrophils [2]; read-out: IC50 values, inhibition of superoxide anion generation and elastase release): 780 to 43600 nM

C=C[C@@H](O)C#CC#CC/C=C\CCCCCCC [Compound 28, (3R)-(−)-falcarinol]
inhibition of α-glucosidase activity (α-glucosidase): strongly inhibited

C=CCCCCC[C@H](O)[C@@H](O)CC#CC#C[C@@H](O)CC [Compound 27, panaxjapyne C]
inhibition of α-glucosidase activity (α-glucosidase): strongly inhibited

C=C[C@H](O)C#CC#C/C=C/[C@@H](O)CCCCCCC [Compound 29, (3S,10S)-panaxydiol]
inhibition of α-glucosidase activity (α-glucosidase): strongly inhibited

CCCCCCC/C=C\CC#CC#CC(O)CC (stereo not drawn) [Compound 25, panaxjapyne A]
inhibition of α-glucosidase activity (α-glucosidase): strongly inhibited

C=C[C@H](O)C#CC#CC[C@@H](O)[C@H](O)CCCCCCC [Compound 30, (3S,9R,10R)-panaxytriol]
inhibition of α-glucosidase activity (α-glucosidase): strongly inhibited

C/C(=C/CC[C@](C)(O)[C@H]1CC[C@]2(C)[C@@H]1[C@H](O)C[C@@H]1[C@@]3(C)CC[C@H](O)C(C)(C)[C@@H]3[C@@H](O[C@@H]3O[C@H](CO)[C@@H](O)[C@H](O)[C@H]3O[C@@H]3O[C@H](CO)[C@@H](O)[C@H](O)[C@H]3O)C[C@]12C)CO [Compound 1, panajaponol A]
cytotoxicity [3]: significantly less susceptible
cytotoxicity [4]: significantly less susceptible
selective cytotoxic activity [5]: greater than two- to three-fold selective
selective cytotoxic activity [6]: greater than two- to three-fold selective

— PMC3092375 (Journal of natural products, 2011)
